ChEMBL document CHEMBL1151769, “Triprenylated flavonoids from Dorstenia psilurus and their alpha-glucosidase inhibition properties” (J Nat Prod, 2008)
Activity calls are given as the source filed them. The calls are words filed in the database; no cut-off is given here.

Assays:
[1] = Inhibition of jack bean beta-D-mannosidase; set-up: species or system Canavalia ensiformis
[2] = Inhibition of sweet almonds beta-D-glucosidase; set-up: species or system Prunus dulcis
[3] = Inhibition of yeast alpha-D-glucosidase; set-up: species or system Saccharomyces
In short: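 α-Glucosidase (500 units/mL) with p-nitrophenyl glucopyranoside (0.7 mM final) in 50 mM phosphate buffer pH 6.9, 1% v/v DMSO, 37 °C, 10 min, with or without a range of inhibitor concentrations. Stopped with an equal volume of 100 mM Na2CO3, and p-nitrophenol read at 400 nm. Rate taken from the linear slope of 1-min readings. IC50 derived by kinetic fitting.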

Canavalia ensiformis = assay: Inhibition of jack bean beta-D-mannosidase at 800 uM
Prunus dulcis = assay: Inhibition of sweet almonds beta-D-glucosidase at 800 uM

SMILES: CC(C)=CCc1c(O)c(CC=C(C)C)c2oc(-c3ccc4c(c3)OC(C)(C)C=C4)c(O)c(=O)c2c1O [DORSILURIN C]
- IC50 [1]: 358 µM
- IC50 [2]: 422 µM
- IC50 [3]: 11.2 µM

SMILES: CC(C)=CCc1ccc(-c2oc3c(CC=C(C)C)c(O)c(CC=C(C)C)c(O)c3c(=O)c2O)cc1O [DORSILURIN F]
- IC50 [1]: 192 µM
- IC50 [2]: 117 µM
- IC50 [3]: 4.13 µM

SMILES: C=C(C)[C@@H](O)Cc1ccc(-c2oc3c(CC=C(C)C)c(O)c(CC=C(C)C)c(O)c3c(=O)c2O)cc1O [DORSILURIN G]
- IC50 [1]: 232 µM
- IC50 [2]: 431 µM
- IC50 [3]: 7.51 µM

SMILES: C=C(C)[C@@H](O)Cc1ccc(-c2oc3c(CC=C(C)C)c(O)c4c(c3c(=O)c2O)OC(C)(C)CC4)cc1O [DORSILURIN H]
- IC50 [2]: 671 µM
- IC50 [3]: 24 µM
- Activity (Canavalia ensiformis): inactive

SMILES: C=C(C)[C@@H](O)Cc1ccc(-c2oc3c4c(c(CC=C(C)C)c(O)c3c(=O)c2O)OC(C)(C)CC4)cc1O [DORSILURIN I]
- IC50 [2]: 431 µM
- IC50 [3]: 21.5 µM
- Activity (Canavalia ensiformis): inactive

SMILES: CC(C)=CCc1ccc(-c2oc3c(CC=C(C)C)c(O)c4c(c3c(=O)c2O)OC(C)(C)CC4)cc1O [DORSILURIN J]
- IC50 [1]: 518 µM
- IC50 [2]: 317 µM
- IC50 [3]: 16.9 µM

SMILES: CC(C)=CCc1ccc(-c2oc3c4c(c5c(c3c(=O)c2O)OC(C)(C)CC5)OC(C)(C)CC4)cc1O [DORSILURIN K]
- IC50 [3]: 44 µM
- Activity (Canavalia ensiformis): inactive
- Activity (Prunus dulcis): inactive

SMILES: OC[C@H]1NC[C@H](O)[C@@H](O)[C@@H]1O [DUVOGLUSTAT]
- IC50 [3]: 426 µM
